{"source": "ChEMBL document CHEMBL3526029", "about": "“Disposition and metabolism of GSK2251052 in humans: a novel boron-containing antibiotic” (Drug Metab Dispos, 2013)", "key": {"[1]": {"experiment": "Tmax in healthy human plasma at 1500 mg, iv infusion for 1 hr as single dose", "assay_type": "ADME, organism-based", "in_short": "(§1)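 Healthy men got a single 1500 mg [14C] dose by 1 h i.v. infusion. K2EDTA blood was sampled up to 336 h. Radioactivity in blood and plasma was measured by LSC, with AMS for plasma below LLQ. Parent and M3 were measured by LC/MS/MS (5–10,000 ng/ml range). Noncompartmental analysis used actual times, with t1/2 = ln2/λz and Tmax observed directly, timed from infusion start.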"}, "[2]": {"experiment": "Drug metabolism in human liver cytosol assessed as ADH-mediated (S)-3-(3-(aminomethyl)-1-hydroxy-1,3-dihydrobenzo[c][1,2]oxaborol-7-yloxy)propanoicacid formation at 50 to 500 uM by spectrophotometry in presence of NAD+", "assay_type": "ADME", "conditions": "TDE = time-dependent effect"}, "[3]": {"experiment": "AUC (0 to t) in healthy human plasma at 1500 mg, iv infusion for 1 hr as single dose", "assay_type": "ADME, organism-based", "in_short": "(§2)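 Six fasted healthy men received 1500 mg [14C]GSK2251052 as a 1-h constant-rate i.v. infusion. K2EDTA plasma was sampled from predose to 72 h, with profiling samples added at 96, 144 and 336 h. Parent and M3 were measured by validated LC/MS/MS after methanol/formic acid precipitation with stable-label internal standards (range 5–10,000 ng/ml). Noncompartmental analysis used actual times, linear-up/log-down trapezoids and CL = dose/AUC(0-∞).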"}, "[4]": {"experiment": "Half life in cynomolgus monkey at 35 mg/kg, iv administered as single infusion for 1 hr followed single oral dose of 35 mg/kg 4-MP", "assay_type": "ADME, organism-based, Macaca fascicularis", "conditions": "in vivo", "in_short": "(§3)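 Male cynomolgus monkeys received 35 mg/kg as a 1 h i.v. infusion (7 mg/ml in saline, pH 5; 5 ml/kg/h), either alone or 1 h after oral gavage of 4-MP (8.75 mg/ml in water, 4 ml/kg). Plasma was sampled from 0.5 to 120 h, and parent and M3 were measured by LC/MS/MS. Noncompartmental analysis used nominal times, with t1/2 = ln2/λz.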"}, "[5]": {"experiment": "Tmax in cynomolgus monkey at 35 mg/kg, iv administered as single infusion for 1 hr", "assay_type": "ADME, organism-based, Macaca fascicularis", "design": "dose 35 mg/kg, route intravenous", "conditions": "in vivo", "in_short": "as §3"}, "[6]": {"experiment": "Mean residence time in cynomolgus monkey at 35 mg/kg, iv administered as single infusion for 1 hr followed single oral dose of 35 mg/kg 4-MP", "assay_type": "ADME, organism-based, Macaca fascicularis", "conditions": "in vivo", "in_short": "as §3"}, "[7]": {"experiment": "Volume of distribution at steady state in healthy human plasma at 1500 mg, iv infusion for 1 hr as single dose", "assay_type": "ADME, organism-based", "conditions": "read-out: Vdss", "in_short": "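Healthy males got 1500 mg by 1-h IV infusion. Plasma (K2EDTA) was sampled to 72 h, plus 96, 144 and 336 h. Parent was measured by a validated LC/MS/MS method after methanol/formic acid precipitation with a stable-isotope internal standard (range 5–10,000 ng/ml). Vss = CL × MRT from noncompartmental analysis.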"}, "[8]": {"experiment": "Clearance in cynomolgus monkey at 35 mg/kg, iv administered as single infusion for 1 hr followed single oral dose of 35 mg/kg 4-MP", "assay_type": "ADME, organism-based, Macaca fascicularis", "conditions": "in vivo", "in_short": "(§4)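 Male cynomolgus monkeys given a 1-h i.v. infusion at 35 mg/kg (7 mg/ml in saline, pH 5, 5 ml/kg/h). Where 4-MP was used, it was given by oral gavage 1 h before infusion (8.75 mg/ml in water, 4 ml/kg). K2EDTA plasma was sampled from 0.5 to 120 h after infusion start. Parent and M3 were measured by LC/MS/MS after protein precipitation (range 100–200,000 ng/ml). Noncompartmental analysis used nominal times.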"}, "[9]": {"experiment": "Clearance in healthy human plasma at 1500 mg, iv infusion for 1 hr as single dose", "assay_type": "ADME, organism-based", "in_short": "as §2"}, "[10]": {"experiment": "AUC (0 to infinity) in cynomolgus monkey at 35 mg/kg, iv administered as single infusion for 1 hr followed single oral dose of 35 mg/kg 4-MP", "assay_type": "ADME, organism-based, Macaca fascicularis", "conditions": "plasma", "in_short": "as §4"}, "[11]": {"experiment": "Cmax in cynomolgus monkey at 35 mg/kg, iv administered as single infusion for 1 hr", "assay_type": "ADME, organism-based, Macaca fascicularis", "design": "dose 35 mg/kg, route intravenous", "conditions": "in vivo", "in_short": "as §4"}, "[12]": {"experiment": "Volume of distribution at steady state in cynomolgus monkey at 35 mg/kg, iv administered as single infusion for 1 hr", "assay_type": "ADME, organism-based, Macaca fascicularis", "design": "dose 35 mg/kg, route intravenous", "conditions": "in vivo, read-out: Vdss", "in_short": "(§5)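 Cynomolgus monkeys got a 1-h IV infusion at 35 mg/kg (7 mg/ml in saline, pH 5), either alone or 1 h after oral gavage of 4-methylpyrazole (8.75 mg/ml in water, 4 ml/kg). Plasma (K2EDTA) was sampled to 120 h and assayed by protein precipitation and LC/MS/MS (range 100–200,000 ng/ml). Vss (CL × MRT) was derived by noncompartmental analysis on nominal times; values are for males.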"}, "[13]": {"experiment": "Half life in cynomolgus monkey at 35 mg/kg, iv administered as single infusion for 1 hr", "assay_type": "ADME, organism-based, Macaca fascicularis", "design": "dose 35 mg/kg, route intravenous", "conditions": "in vivo", "in_short": "as §3"}, "Liver cytosol": {"system": "Liver cytosol", "experiment": "Drug metabolism in human liver cytosol assessed as (S)-3-(3-(aminomethyl)-1-hydroxy-1,3-dihydrobenzo[c][1,2]oxaborol-7-yloxy)propanoicacid formation at 50 to 500 uM after 3 hrs by spectrophotometry in presence of NAD+ and ADH inhibitor 4-MP", "assay_type": "ADME"}, "[14]": {"experiment": "AUC (0 to infinity) in healthy human plasma at 1500 mg, iv infusion for 1 hr as single dose", "assay_type": "ADME, organism-based", "design": "dose 1500 mg, route intravenous, time infinity", "in_short": "as §2"}, "[15]": {"experiment": "Tmax in cynomolgus monkey at 35 mg/kg, iv administered as single infusion for 1 hr followed single oral dose of 35 mg/kg 4-MP", "assay_type": "ADME, organism-based, Macaca fascicularis", "conditions": "in vivo", "in_short": "as §3"}, "[16]": {"experiment": "Volume of distribution at steady state in cynomolgus monkey at 35 mg/kg, iv administered as single infusion for 1 hr followed single oral dose of 35 mg/kg 4-MP", "assay_type": "ADME, organism-based, Macaca fascicularis", "conditions": "in vivo, read-out: Vdss", "in_short": "as §5"}, "[17]": {"experiment": "Mean residence time in cynomolgus monkey at 35 mg/kg, iv administered as single infusion for 1 hr", "assay_type": "ADME, organism-based, Macaca fascicularis", "design": "dose 35 mg/kg, route intravenous", "conditions": "in vivo", "in_short": "as §3"}, "[18]": {"experiment": "Cmax in cynomolgus monkey at 35 mg/kg, iv administered as single infusion for 1 hr followed single oral dose of 35 mg/kg 4-MP", "assay_type": "ADME, organism-based, Macaca fascicularis", "conditions": "in vivo", "in_short": "as §4"}, "[19]": {"experiment": "Clearance in cynomolgus monkey at 35 mg/kg, iv administered as single infusion for 1 hr", "assay_type": "ADME, organism-based, Macaca fascicularis", "design": "dose 35 mg/kg, route intravenous", "conditions": "in vivo", "in_short": "as §4"}, "[20]": {"experiment": "Half life in healthy human plasma at 1500 mg, iv infusion for 1 hr as single dose", "assay_type": "ADME, organism-based", "in_short": "as §1"}, "[21]": {"experiment": "Cmax in healthy human plasma at 1500 mg, iv infusion for 1 hr as single dose", "assay_type": "ADME, organism-based", "design": "dose 1500 mg, route intravenous", "in_short": "as §2"}, "[22]": {"experiment": "AUC (0 to infinity) in cynomolgus monkey at 35 mg/kg, iv administered as single infusion for 1 hr", "assay_type": "ADME, organism-based, Macaca fascicularis", "design": "time infinity, dose 35 mg/kg, route intravenous", "conditions": "plasma", "in_short": "as §4"}, "[23]": {"experiment": "Drug metabolism assessed as purified ADH (unknown origin)-mediated (S)-3-(3-(aminomethyl)-1-hydroxy-1,3-dihydrobenzo[c][1,2]oxaborol-7-yloxy)propanoicacid formation at 50 to 500 uM by spectrophotometry in presence of NAD+", "assay_type": "ADME", "conditions": "human, TDE = time-dependent effect"}, "[24]": {"experiment": "Drug recovery in healthy human feces treated with [14C]GSK2251052 at 1500 mg, iv infusion for 1 hr as single dose after 120 hrs by HPLC method", "assay_type": "ADME, organism-based", "conditions": "in vivo", "in_short": "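Feces pooled over 0–120 h per subject by sample weight. About 1 g homogenate extracted twice with 4 volumes of acetonitrile:methanol:water:formic acid (50:25:25:1) under 20 min sonication. Extracts dried and reconstituted in water:methanol 90:10. Profiled by HPLC (Atlantis T3, ammonium acetate pH 4.5/methanol, 30°C) with fraction radiocounting and Orbitrap MS. Results given as % of dose, corrected for extraction recovery.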"}, "[25]": {"experiment": "Drug recovery in healthy human feces treated with [14C]GSK2251052 at 1500 mg, iv infusion for 1 hr as single dose after 0 to 120 hrs by HPLC method", "conditions": "in vivo"}, "[26]": {"experiment": "Drug recovery in healthy human urine treated with [14C]GSK2251052 at 1500 mg, iv infusion for 1 hr as single dose after 120 to 336 hrs by HPLC method", "assay_type": "ADME, organism-based", "conditions": "in vivo, BLD = below limit of detection", "in_short": "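Urine pooled by weight per subject over 0–120 h; 120–336 h pools from all subjects combined into one composite. Centrifuged at ~21,000g, then supernatant profiled by HPLC (Atlantis T3, ammonium acetate pH 4.5/methanol, 30°C) with radiochemical detection plus MS identification. Results are % of dose, corrected for centrifugation recovery measured by triplicate LSC.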"}}}
{"compound": "Cl.NC[C@H]1OB(O)c2c(OCCCO)cccc21", "values": [{"measurement": "Tmax", "setting": "[1]", "value": 55, "unit": "min"}, {"measurement": "Drug metabolism", "setting": "[2]", "value": "tde"}, {"measurement": "AUC(0-t) at 1 h", "setting": "[3]", "value": 72300, "unit": "ng·h/mL"}, {"measurement": "half-life", "setting": "[4]", "value": 552, "unit": "min"}, {"measurement": "Tmax", "setting": "[5]", "value": 55.2, "unit": "min"}, {"measurement": "MRT", "setting": "[6]", "value": 11, "unit": "h"}, {"measurement": "Vd", "setting": "[7]", "value": 197, "unit": "L"}, {"measurement": "clearance", "setting": "[8]", "value": 3.67, "unit": "mL/min/kg"}, {"measurement": "clearance", "setting": "[9]", "value": 345, "unit": "mL/min"}, {"measurement": "AUC(0-inf)", "setting": "[10]", "value": 161, "unit": "µg·h/mL"}, {"measurement": "Cmax", "setting": "[11]", "value": 46000, "unit": "ng/mL"}, {"measurement": "Vd", "setting": "[12]", "value": 3.04, "unit": "L/kg"}, {"measurement": "half-life", "setting": "[13]", "value": 324, "unit": "min"}, {"measurement": "Drug metabolism", "setting": "Liver cytosol", "value": "metabolite_not_detected"}, {"measurement": "AUC(0-inf)", "setting": "[14]", "value": 72500, "unit": "ng·h/mL"}, {"measurement": "Tmax", "setting": "[15]", "value": 55.2, "unit": "min"}, {"measurement": "Vd", "setting": "[16]", "value": 2.53, "unit": "L/kg"}, {"measurement": "MRT", "setting": "[17]", "value": 4.9, "unit": "h"}, {"measurement": "Cmax", "setting": "[18]", "value": 68.6, "unit": "µg/mL"}, {"measurement": "clearance", "setting": "[19]", "value": 10, "unit": "mL/min/kg"}, {"measurement": "half-life", "setting": "[20]", "value": 696, "unit": "min"}, {"measurement": "Cmax", "setting": "[21]", "value": 24600, "unit": "ng/mL"}, {"measurement": "AUC(0-inf)", "setting": "[22]", "value": 60700, "unit": "ng·h/mL"}, {"measurement": "Drug metabolism", "setting": "[23]", "value": "tde"}]}
{"compound": "NCC(O)c1cccc(OCCC(=O)O)c1O", "note": "(stereo not drawn)", "values": [{"measurement": "Drug recovery", "setting": "[24]", "value": 1.4, "unit": "%"}, {"measurement": "Drug recovery", "setting": "[25]", "value": 1.4, "unit": "%"}, {"measurement": "Drug recovery", "setting": "[26]", "value": "BLD"}]}
{"compound": "NCC(O)c1cccc(OCCCO)c1O", "note": "(stereo not drawn)", "values": [{"measurement": "Drug recovery", "setting": "[26]", "value": "BLD"}]}
